How the values were obtained:
[1] = Elimination T1/2 in Guinea pig (IV dose); details: in vivo, read-out: T1/2 beta
[2] = species on record: Homo sapiens; experiment: Inhibition of collagen-induced platelet aggregation in human platelet-rich plasma; type: functional
How it was run: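 Human citrated PRP (160g, 15 min, room temperature) with platelet-poor plasma as reference. Samples at various concentrations were added at 37 °C 1 min before 5 µg/mL collagen. Aggregation was read as the increase in light transmission. Percent inhibition of aggregation rate versus control gave IC50 from dose-inhibition curves. Values are means ± SEM of three experiments; GRGDS peptide served as reference.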

[3] = target: Integrin alpha-IIb/beta-3 (Homo sapiens, UniProt P05106+P08514); experiment: Binding affinity to human fibrinogen receptor; type: protein-complex assay
Integrin alpha-IIb/beta-3, sequence (P05106 27-788 limits assumed): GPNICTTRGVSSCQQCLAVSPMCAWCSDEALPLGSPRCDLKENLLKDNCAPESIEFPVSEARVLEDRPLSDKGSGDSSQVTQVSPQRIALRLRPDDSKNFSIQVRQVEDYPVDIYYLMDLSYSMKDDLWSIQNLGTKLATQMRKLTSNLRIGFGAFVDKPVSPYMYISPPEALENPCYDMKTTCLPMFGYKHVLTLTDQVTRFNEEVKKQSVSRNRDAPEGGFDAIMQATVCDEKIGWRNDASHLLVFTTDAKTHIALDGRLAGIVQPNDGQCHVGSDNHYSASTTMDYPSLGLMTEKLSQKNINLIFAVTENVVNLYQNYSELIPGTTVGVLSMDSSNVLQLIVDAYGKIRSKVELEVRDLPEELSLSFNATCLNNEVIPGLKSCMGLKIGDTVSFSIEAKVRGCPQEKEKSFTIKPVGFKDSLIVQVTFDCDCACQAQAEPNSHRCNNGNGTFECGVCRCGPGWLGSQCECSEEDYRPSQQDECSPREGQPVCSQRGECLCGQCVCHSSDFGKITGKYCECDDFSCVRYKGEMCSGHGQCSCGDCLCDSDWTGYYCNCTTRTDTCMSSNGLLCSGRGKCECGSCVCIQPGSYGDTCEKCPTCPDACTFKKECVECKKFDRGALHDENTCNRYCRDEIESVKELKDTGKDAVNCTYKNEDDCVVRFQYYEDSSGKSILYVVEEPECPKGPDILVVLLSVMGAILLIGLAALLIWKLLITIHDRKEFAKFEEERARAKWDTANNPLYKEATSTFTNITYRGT
Integrin alpha-IIb/beta-3, sequence (P08514 32-887 limits assumed): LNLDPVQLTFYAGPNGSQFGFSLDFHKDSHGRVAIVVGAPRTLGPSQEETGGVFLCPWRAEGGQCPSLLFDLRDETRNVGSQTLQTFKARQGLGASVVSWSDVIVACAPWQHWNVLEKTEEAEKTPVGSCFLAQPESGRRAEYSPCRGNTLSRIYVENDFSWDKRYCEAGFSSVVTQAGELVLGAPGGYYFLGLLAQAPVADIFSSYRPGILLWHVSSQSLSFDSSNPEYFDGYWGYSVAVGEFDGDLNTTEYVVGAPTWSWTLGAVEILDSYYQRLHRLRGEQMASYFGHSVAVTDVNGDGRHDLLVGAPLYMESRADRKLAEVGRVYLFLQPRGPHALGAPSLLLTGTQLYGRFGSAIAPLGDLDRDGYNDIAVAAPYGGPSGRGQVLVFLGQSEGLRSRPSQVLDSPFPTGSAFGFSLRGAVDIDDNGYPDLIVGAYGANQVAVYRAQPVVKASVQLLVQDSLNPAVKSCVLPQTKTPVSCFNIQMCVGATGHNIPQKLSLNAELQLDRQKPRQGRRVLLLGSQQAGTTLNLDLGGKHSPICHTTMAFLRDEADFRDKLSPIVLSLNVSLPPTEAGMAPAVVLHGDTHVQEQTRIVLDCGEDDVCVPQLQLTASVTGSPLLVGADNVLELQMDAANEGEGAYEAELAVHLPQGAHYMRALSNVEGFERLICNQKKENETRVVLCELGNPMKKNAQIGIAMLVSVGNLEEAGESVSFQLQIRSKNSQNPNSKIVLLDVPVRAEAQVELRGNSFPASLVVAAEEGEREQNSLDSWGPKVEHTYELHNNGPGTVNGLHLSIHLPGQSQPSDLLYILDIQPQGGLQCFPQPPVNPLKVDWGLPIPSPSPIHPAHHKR
Integrin alpha-IIb/beta-3, sequence (P08514 891-1039 limits assumed): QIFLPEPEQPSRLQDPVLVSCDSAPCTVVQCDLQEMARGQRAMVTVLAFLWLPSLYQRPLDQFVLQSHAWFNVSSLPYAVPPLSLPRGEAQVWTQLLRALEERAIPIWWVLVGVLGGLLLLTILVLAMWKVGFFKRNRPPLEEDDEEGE
How it was run: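 Competitive solid-phase ELISA. Plates were coated with 5 µg/mL human GPIIb/IIIa overnight at 4 °C and blocked 3 h at room temperature with 35 mg/mL BSA in 50 mM Tris, 100 mM NaCl, 2 mM CaCl₂, 0.02% NaN₃, pH 7.4. Human fibrinogen solution (30 µg/mL as added) plus inhibitor was incubated 3 h at room temperature. Bound fibrinogen was detected with alkaline phosphatase-conjugated anti-human fibrinogen antibody.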

[4] = Tmax in rat (PO dose); details: in vivo
[5] = Cmax in rat (PO dose); type: ADME, organism-based; design: route oral; details: in vivo
How it was run: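 Male Sprague-Dawley rats (190-210 g) were fasted overnight with water available. Dosing was 10 mg/kg po as a suspension in 2% arabic gum. Jugular vein blood was drawn at 30, 60 and 120 min, and active-form plasma levels were measured by HPLC. Cmax is the highest of these three time points.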

[6] = Elimination T1/2 in Guinea pig (IV dose); details: in vivo

Structure (SMILES)	half-life [1]	IC50 [2]	IC50 [3]	Tmax [4]	Cmax [5]	half-life [6]
CCCCCC(NC(=O)c1ccc(C(=N)N)cc1)C(C)(C)C(=O)N1CCC(CC(=O)O)CC1 (stereo not given)	0.517 h	160 nM	22.3 nM	–	–	–
CCOC(=O)CC1CCN(C(=O)C(C)(C)C(CC)NC(=O)c2ccc(C(=N)N)cc2F)CC1 (stereo not given)	1.48 h	62 nM	2.7 nM	0.5 h	90 ng/mL	–
CCOC(=O)CC1CCN(C(=O)C(C)(C)C(CC)NC(=O)c2ccc(C(=N)N3CCSC3)cc2F)CC1 (stereo not given)	1.83 h	45 nM	2.3 nM	0.5 h	1210 ng/mL	–
CCCCC(NC(=O)c1ccc(C(=N)N)cc1)C(C)(C)C(=O)N1CCC(CC(=O)O)CC1 (stereo not given)	1.03 h	82 nM	3.8 nM	–	–	–
CC(C)(/C=C/C(=O)c1ccc(C(=N)N)cc1)C(=O)N1CCC(CC(=O)O)CC1	–	310 nM	36 nM	–	–	–
CC(C)(CNC(=O)c1ccc(C(=N)N)cc1)C(=O)N1CCC(CC(=O)O)CC1	–	–	125 nM	–	–	–
CCCCC(NC(=O)c1ccc(C(=N)N)cc1F)C(C)(C)C(=O)N1CCC(CC(=O)O)CC1 (stereo not given)	1.3 h	81 nM	5.7 nM	–	–	–
CC(C)CC(NC(=O)c1ccc(C(=N)N)cc1)C(C)(C)C(=O)N1CCC(CC(=O)O)CC1 (stereo not given)	0.917 h	81 nM	2.7 nM	–	–	–
CCOC(=O)CC1CCN(C(=O)C(C)(C)C(CC)NC(=O)c2ccc(C(=N)N3CCN(c4ccc(F)cc4)CC3)cc2F)CC1 (stereo not given)	0.417 h	79 nM	5.6 nM	1 h	232 ng/mL	–
CCCC(NC(=O)c1ccc(C(=N)N)cc1)C(C)(C)C(=O)N1CCC(CC(=O)O)CC1 (stereo not given)	0.9 h	82 nM	5.1 nM	–	–	–
CC(C)C(NC(=O)c1ccc(C(=N)N)cc1)C(C)(C)C(=O)N1CCC(CC(=O)O)CC1 (stereo not given)	0.8 h	150 nM	8.6 nM	–	–	–
CCOC(=O)CC1CCN(C(=O)C(C)(C)C(CC)NC(=O)c2ccc(C(=N)N3CCC(O)CC3)cc2F)CC1 (stereo not given)	3.5 h	48 nM	5.8 nM	1 h	290 ng/mL	–
C/C=C/C(NC(=O)c1ccc(C(=N)N)cc1)C(C)(C)C(=O)N1CCC(CC(=O)O)CC1 (stereo not given)	0.933 h	170 nM	13 nM	–	–	–
CN(C(=O)c1ccc(C(=N)N)cc1)C(c1ccccc1)C(C)(C)C(=O)N1CCC(CC(=O)O)CC1 (stereo not given)	1.42 h	300 nM	21.3 nM	–	–	–
CCC(NC(=O)c1ccc(C(=N)N)cc1)C(C)(C)C(=O)N1CCC(CC(=O)O)CC1 (stereo not given)	1.3 h	85 nM	–	–	–	–
CCOC(=O)CC1CCN(C(=O)C(C)(C)C(CC)NC(=O)c2ccc(C(=N)N3CCOCC3)cc2F)CC1 (stereo not given)	4.62 h	160 nM	4 nM	0.5 h	922 ng/mL	–
C#CCN(C(=O)c1ccc(C(=N)N)cc1)C(CCCC)C(C)(C)C(=O)N1CCC(CC(=O)O)CC1 (stereo not given)	1.5 h	1400 nM	363 nM	–	–	–
CC(NC(=O)c1ccc(C(=N)N)cc1F)C(C)(C)C(=O)N1CCC(CC(=O)O)CC1 (stereo not given)	1.4 h	76 nM	4.3 nM	–	–	–
CCOC(=O)CC1CCN(C(=O)C(C)(C)C(CC)NC(=O)c2ccc(C(=N)N3CCCC3)cc2F)CC1 (stereo not given)	2.07 h	89 nM	7 nM	1 h	194 ng/mL	–
CCOC(=O)CC1CCN(C(=O)C(C)(C)C(CC)NC(=O)c2ccc(C(=N)N3CCN(C)CC3)cc2F)CC1 (stereo not given)	1.77 h	72 nM	5.4 nM	2 h	392 ng/mL	–
CCC(NC(=O)c1ccc(C(=N)N)cc1F)C(C)(C)C(=O)N1CCC(CC(=O)O)CC1 (stereo not given)	1.48 h	62 nM	2.7 nM	–	–	–

Further lines, results first:

half-life [1]	IC50 [2]	IC50 [3]	Tmax [4]	Cmax [5]	half-life [6]	Structure (SMILES)
2.5 h	250 nM	31.3 nM	–	–	–	CC(C)(C(=O)N1CCC(CC(=O)O)CC1)C(NC(=O)c1ccc(C(=N)N)cc1)c1cccc(Cl)c1 (stereo not given)
–	230 nM	25.3 nM	–	–	0.533 h	CC(C)(C(=O)N1CCC(CC(=O)O)CC1)C(NC(=O)c1ccc(C(=N)N)cc1)c1ccccc1 (stereo not given)
1.2 h	660 nM	34.7 nM	–	–	–	CC(C)(C(=O)N1CCC(CC(=O)O)CC1)C(NC(=O)c1ccc(C(=N)N)cc1)c1ccc(Cl)cc1 (stereo not given)
0.85 h	380 nM	21 nM	–	–	–	CC(C)(C(=O)N1CCC(CC(=O)O)CC1)C(NC(=O)c1ccc(C(=N)N)cc1)c1ccc2ccccc2c1 (stereo not given)
0.767 h	160 nM	47.3 nM	–	–	–	CC(C)(C(=O)N1CCC(CC(=O)O)CC1)C(CCc1ccccc1)NC(=O)c1ccc(C(=N)N)cc1 (stereo not given)
0.883 h	82 nM	5.3 nM	–	–	–	CC(NC(=O)c1ccc(C(=N)N)cc1)C(C)(C)C(=O)N1CCC(CC(=O)O)CC1 (stereo not given)
1.08 h	76 nM	2.6 nM	–	–	–	CC(C)(C(=O)N1CCC(CC(=O)O)CC1)C(NC(=O)c1ccc(C(=N)N)cc1)c1cccc(O)c1 (stereo not given)
1.05 h	220 nM	23.7 nM	–	–	–	CC(C)(C(=O)N1CCC(CC(=O)O)CC1)C(NC(=O)c1ccc(C(=N)N)cc1)c1ccc(O)cc1 (stereo not given)
1.25 h	370 nM	27.3 nM	–	–	–	CC(C)(C(=O)N1CCC(CC(=O)O)CC1)C(NC(=O)c1ccc(C(=N)N)cc1Cl)c1ccccc1 (stereo not given)
